Screening results deposited in PubChem by several laboratories.
The list is not random: actives were taken first. Their share in the collection is about 2.2%.
PfG6PD inh – PfG6PD (Plasmodium falciparum) enzyme inhibition; AID 504690; PfGluPho enzyme, NADPH resazurin-diaphorase fluorescence; inhibition, % at 20 µM; 350,000 tested, 0.78% active;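 active means inhibition reaching at least a set limit at 20 µM in the primary screen, cut at about 59% in these data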;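 further: 0% = DMSO wells with substrate and 100% = DMSO wells lacking glucose-6-phosphate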
Exocytosis inh – lytic granule exocytosis inhibition | 360,000 tested, 0.66% active | inhibition, % at 10 µM | TALL-104 LAMP-1 surface exposure, flow cytometry; cells stimulated with thapsigargin and PMA;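 active means inhibition above about 55%, limit read from the data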
HKDC1 inhibitor – blocks human hexokinase HKDC1 activity; Q2TB90; recombinant HKDC1, G6PDH/diaphorase resazurin coupled fluorescence; inhibition, % at 20 µM; 340,000 tested, 0.16% active; AID 493160;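 active means inhibition above about 35% when tested at 20 µM, limit read from the data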;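 further: plate controls were DMSO wells with enzyme for no effect and DMSO wells lacking enzyme for full effect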
Target sequence (Q2TB90 whole entry, looked up): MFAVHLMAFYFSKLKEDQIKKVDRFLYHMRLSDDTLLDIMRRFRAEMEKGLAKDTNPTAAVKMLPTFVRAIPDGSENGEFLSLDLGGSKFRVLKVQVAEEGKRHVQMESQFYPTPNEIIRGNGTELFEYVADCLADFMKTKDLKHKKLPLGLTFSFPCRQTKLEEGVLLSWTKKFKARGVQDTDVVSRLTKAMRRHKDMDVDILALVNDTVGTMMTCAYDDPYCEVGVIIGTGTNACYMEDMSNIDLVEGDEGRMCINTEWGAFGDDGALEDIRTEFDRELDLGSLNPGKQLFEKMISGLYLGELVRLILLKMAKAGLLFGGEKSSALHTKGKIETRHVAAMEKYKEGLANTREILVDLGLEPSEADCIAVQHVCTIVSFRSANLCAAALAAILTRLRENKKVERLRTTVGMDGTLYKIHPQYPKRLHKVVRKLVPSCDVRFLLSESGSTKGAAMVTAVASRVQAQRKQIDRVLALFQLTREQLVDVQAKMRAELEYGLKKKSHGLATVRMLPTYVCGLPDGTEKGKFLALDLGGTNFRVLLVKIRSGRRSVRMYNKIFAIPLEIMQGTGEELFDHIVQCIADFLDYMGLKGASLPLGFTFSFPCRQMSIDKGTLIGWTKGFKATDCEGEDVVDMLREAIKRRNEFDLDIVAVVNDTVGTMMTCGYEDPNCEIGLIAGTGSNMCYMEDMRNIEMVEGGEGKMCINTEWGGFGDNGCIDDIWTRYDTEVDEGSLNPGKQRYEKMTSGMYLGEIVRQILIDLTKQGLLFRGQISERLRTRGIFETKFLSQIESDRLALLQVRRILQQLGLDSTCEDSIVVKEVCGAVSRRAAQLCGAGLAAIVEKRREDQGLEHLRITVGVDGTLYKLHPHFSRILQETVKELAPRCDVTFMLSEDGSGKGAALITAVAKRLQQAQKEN
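Assay system: in-house recombinant HK5 (HKDC1) enzyme. Input: HKDC1 at 5 µg/mL. Medium: Tris pH 8.0 buffer with MgCl2, Tween-20, BSA, BME. Dosing: single 20 µM dose. Schedule: 90 min reaction incubation at room temperature, dark. Signal: resazurin-to-resorufin fluorescence via G6PDH and diaphorase coupling, 525/613 nm. Controls: DMSO-enzyme wells negative, buffer-substituted wells positive.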
ABHD5-PLIN5 inh – ABHD5-PLIN5 protein interaction inhibition; Split G. princeps luciferase complementation, luminescence, 4 h; inhibition, % at 4 µM; 360,000 tested, 0.78% active; AID 602281;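 active means inhibition above the mean inhibition across every tested compound plus 3 SD, cut at about 22% in these data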;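 further: 0% = DMSO only wells and the 100% control is not disclosed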
Active calls of the source: *; ? = inconclusive; · = not tested or not shown.

SMILES	PfG6PD inh	Exocytosis inh	HKDC1 inhibitor	ABHD5-PLIN5 inh
CCOC(=O)C1=C(CSc2nc(-c3ccccc3)ccc2C#N)OC(N)=C(C#N)C1c1ccc(OC)cc1 (configuration not stated)	36	75*	3	-7
O=C(CN(C(=O)c1csnn1)c1cccc(C(F)(F)F)c1)NC1CCCC1	-12	?	-3	-6
COc1ccc(C(CNC(=O)C(CC(C)C)NS(=O)(=O)c2ccc(C)cc2)N2CCOCC2)cc1 (configuration not stated)	2	-1	-4	-3
COc1ccc(NC(=O)C(c2ccc(C(F)(F)F)cc2)n2c(=O)c(-c3ccco3)nc3ccccc32)cc1 (configuration not stated)	·	-2	·	12
Cn1ccc(-c2ccccc2)n1	7	-1	-9	2
COc1ccc2nc(C)cc(N/N=C/c3cccc(OC)c3O)c2c1	24	44	3	9
C=C(C)COc1ccc(-c2n[nH]c(C)c2Oc2ccccc2OC)c(O)c1	-6	74*	-2	-11
CC1CN(C(=O)CCNS(=O)(=O)c2ccc(Br)cc2)CC(C)O1 (configuration not stated)	17	8	-3	-2
COc1ccc2c(c1)c[n+](C)c1c3cc(OC)c(OC)cc3ccc21	·	-3	·	22*
COc1ccc(/C=C2\CCc3ccccc3C2=O)cc1OC	0	6	17	-1
COc1ccc(-n2nnnc2CNC(=O)c2c(-c3ccccc3Cl)noc2C)cc1	-5	5	·	-9
O=C1/C(=C\c2ccc(Br)cc2)SC(=S)N1NS(=O)(=O)c1ccccc1	8	57*	19	-6
CC1(C)CC(=O)C(=Cc2cn(CCC#N)nc2-c2ccc(Cl)cc2)C(=O)C1	24	74*	-2	14
C/C=C(/C)C(=O)O[C@@H]1[C@H](OC(C)=O)c2c(ccc3ccc(=O)oc23)OC1(C)C	-10	61*	-28	6
COc1ccc(NC(=O)c2nc(S(=O)(=O)Cc3cccc(C)c3)ncc2Cl)c(OC)c1	-3	24	-3	15
COc1ccc(CN2C(=O)c3cccnc3C2Nc2cc(Cl)ccc2OC)cc1 (configuration not stated)	7	1	52*	-2
CCOC(=O)C1=C(C)OC(=CC=Cc2ccccc2)C1=O	-23	4	·	3
C#CCOCCOCCOCCNc1nc(N2CCN(C(=O)CCCCCCCCCCNC(=O)[C@H](CCCCN)n3cc(C)nn3)CC2)nc(N2CCN(C(=O)CCCCCCCCCCNC(=O)[C@@H]([C@H](C)CC)n3cc(CCCCCN)nn3)CC2)n1	·	-5	·	45*
CNC(=O)c1nnsc1S(=O)(=O)c1ccc(Cl)cc1	11	24	-1	74*
CCOC(=O)c1ccc(-n2c(=S)sc3c(=O)[nH]c(C)nc32)cc1	66*	10	-12	-11
COc1ccccc1-c1nc(S(=O)(=O)c2ccccc2)c(N2CCOCC2)o1	14	1	-1	22*
CN(C)c1nc(SCC(=O)Nc2ccc(Cl)c(Cl)c2)nc(N2CCOCC2)n1	4	74*	0	4
COc1ccc(OC)c2c1C(=O)CC2C (configuration not stated)	-4	-2	·	-5
CC(=O)N1CCN(C(=S)c2ccc(-c3ccc(Cl)cc3)o2)CC1	62*	3	-6	-7
C[C@H](NC(=O)[C@@H]1Cc2ccccc2CN1C(=O)OC(C)(C)C)C(=O)NCc1ccco1	-5	0	1	22*
SMILES	PfG6PD inh	Exocytosis inh	HKDC1 inhibitor	ABHD5-PLIN5 inh
Cc1cccc(N(C)S(=O)(=O)c2c[nH]c3ccc([N+](=O)[O-])cc23)c1	51	84*	9	-4
C#CCOCCOCCOCCNc1nc(N2CCN(C(=O)CCCCCCCCCCNC(=O)[C@@H](CCSC)n3cc(CCO)nn3)CC2)nc(N2CCN(C(=O)CCCCCCCCCCNC(=O)[C@H]([C@@H](C)CC)n3cc(CCCCN=C(N)N)nn3)CC2)n1	59	-3	1	57*
Cc1ccc(C)c(S(=O)(=O)Nc2ccc(O)c(C(=O)O)c2)c1	-18	-3	-5	4
CCCCC(=O)NC(c1ccc(Cl)cc1)c1ccc2cccnc2c1O (configuration not stated)	-36	11	-23	22*
CCCCn1c(N)c(N(CCOC)C(=O)COC(=O)c2cc(CCC)c(C)s2)c(=O)[nH]c1=O	13	1	-5	1
O=[N+]([O-])c1ccc(S(=O)(=O)CC(CN2CCCCC2)N2CCCCC2)cc1 (configuration not stated)	10	64*	-3	3
O=C(CSc1nncs1)Nc1nnc(-c2ccccc2)o1	-11	-1	-7	-3
COc1cccc(C(=O)NCCS(=O)(=O)N2CCC(C)CC2)c1	5	2	-2	1
COc1ccc(CC(=O)Nc2ccccc2C(=O)N2CCOCC2)cc1	6	18	-9	-3
O=C(/C=C/c1ccc(Br)o1)OCc1nc2ccsc2c(=O)[nH]1	48	5	58*	6
O=c1[nH]c(CN2CCN(c3ccccc3O)CC2)nc2scc(-c3ccccc3Cl)c12	15	1	-3	2
COc1ccc(OC)c2c1C(=O)c1ccccc1C2=O	22	·	19	·
COc1ccc(OC)c(C(=O)N2CCC(n3nccc3NC(=O)CC(C)C)CC2)c1	-2	-1	-2	3
CCN(CC)CCNC(=O)C1c2cc(OC)c(OC)cc2C(=O)N(C)C1c1cccs1 (configuration not stated)	3	10	-7	-5
Clc1ccc2c(c1)C(N1CCNCC1)Cc1ccccc1S2 (configuration not stated)	27	73*	1	33*
Cc1ccc(-c2nc3c(c(=O)[nH]c(=O)n3Cc3ccccc3)n2Cc2ccccc2)o1	18	13	-1	9
CN(C)S(=O)(=O)Oc1ccsc1C(=O)Nc1ccccc1Cl	-6	1	2	8
Nc1ccccc1N=Cc1ccc(-c2cccc(Cl)c2)o1	47	96*	-2	12
CC(=O)NC1Sc2ccccc2N=C1c1ccccc1 (configuration not stated)	63*	-1	-6	-13
COC(=O)C1=C(C)NC(=O)/C1=C\c1cc(C)n(-c2ccc(F)cc2)c1C	20	104*	-5	11
Cc1cccc(OCc2n(CC(=O)OC3CC(C)CCC3C(C)C)c3ccccc3[n+]2C)c1 (configuration not stated)	-2	89*	-2	19
CC1CN(C(=O)COc2coc(CN3CCc4ccccc4C3)cc2=O)CC(C)O1 (configuration not stated)	8	7	-2	8
N#Cc1ccccc1S(=O)(=O)N1CCN(C(=O)CN2C(=O)NC3(CCCC3)C2=O)CC1	-14	-2	2	1
